Measurements gathered from unrelated publications.
Lines come from different studies, so protocols differ.
Target: Discoidin domain-containing receptor 2 (DDR2, Homo sapiens, UniProt Q16832)
Residues used in one study (Q16832 22-855): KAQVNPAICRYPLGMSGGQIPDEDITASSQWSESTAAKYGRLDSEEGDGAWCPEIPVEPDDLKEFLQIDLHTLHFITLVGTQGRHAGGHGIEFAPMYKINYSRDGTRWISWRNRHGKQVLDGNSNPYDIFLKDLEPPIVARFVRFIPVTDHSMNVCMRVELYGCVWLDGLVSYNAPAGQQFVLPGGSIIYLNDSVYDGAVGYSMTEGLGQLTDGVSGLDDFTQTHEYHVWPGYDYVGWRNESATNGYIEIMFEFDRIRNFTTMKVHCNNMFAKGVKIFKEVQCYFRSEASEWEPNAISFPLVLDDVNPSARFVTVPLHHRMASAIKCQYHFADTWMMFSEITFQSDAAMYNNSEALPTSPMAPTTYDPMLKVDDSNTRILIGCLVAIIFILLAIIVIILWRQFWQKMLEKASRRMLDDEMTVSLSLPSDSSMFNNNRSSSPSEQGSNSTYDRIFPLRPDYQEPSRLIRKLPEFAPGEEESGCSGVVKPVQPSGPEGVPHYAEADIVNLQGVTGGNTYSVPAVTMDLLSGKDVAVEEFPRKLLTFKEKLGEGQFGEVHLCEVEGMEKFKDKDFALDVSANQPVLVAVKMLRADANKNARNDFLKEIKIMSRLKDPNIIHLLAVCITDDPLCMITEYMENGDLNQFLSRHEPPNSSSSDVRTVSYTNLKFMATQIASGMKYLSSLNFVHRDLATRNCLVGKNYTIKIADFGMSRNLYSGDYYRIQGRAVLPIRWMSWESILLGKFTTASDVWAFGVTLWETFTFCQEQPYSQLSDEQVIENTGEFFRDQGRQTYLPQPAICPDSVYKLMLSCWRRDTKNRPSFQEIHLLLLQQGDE

Cc1noc([C@H]2C[C@@H](c3ccc(C(F)(F)F)cc3)CN(C(=O)N3CCS(=O)(=O)C3)C2)n1
remaining binding (cell-free assay, competition with immobilised ligand; 1 µM): 74%

COc1cc(Cl)c(C(=O)N[C@@H](CN[C@H]2CC[C@@H](N)CC2)Cc2ccc(C#N)cc2)cc1-c1ccc(CN[C@H](C)c2ccc(C)cc2)o1
remaining activity (enzyme activity, inhibitor; 1 µM): 104%

COc1cc(/C=C/C(=O)CC(=O)/C=C/c2ccc(O)c(OC)c2)ccc1O
activity vs control (enzyme activity, inhibitor; 1 µM): 109%

CCCS(=O)(=O)Nc1ccc(F)c(C(=O)c2c[nH]c3ncc(-c4ccc(Cl)cc4)cc23)c1F
inhibition (enzyme activity, inhibitor; 1 µM): < 10%

Cc1c[nH]c2nccc(Oc3c(F)cc(Nc4cc(Cl)nc(N)n4)cc3F)c12
remaining binding (cell-free assay, competition with immobilised ligand; 0.1 µM): 57%

N#CCCc1ccc2c(c1)-c1[nH]c3ccc([N+](=O)[O-])cc3c1CC(=O)N2
remaining signal (cell-free assay; 0.5 µM): 105%

CCN(CC)CCNC(=O)c1c(C)[nH]c(/C=C2\C(=O)Nc3ccc(F)cc32)c1C
remaining activity (enzyme activity, inhibitor; 0.1 µM): 101%

Cc1ccc(Nc2nccc(N(C)c3ccc4c(C)n(C)nc4c3)n2)cc1S(N)(=O)=O
remaining signal (cell-free assay; 0.5 µM): 36.2%

Cc1[nH]c(/C=C2\C(=O)Nc3ccc(F)cc32)c(C)c1C(=O)N[C@H]1CCN(C(=O)N(C)C)C1
remaining activity (enzyme activity, inhibitor; 0.1 µM): 113%

CCN(CC)CCNC(=O)c1c(C)[nH]c(/C=C2\C(=O)Nc3ccc(F)cc32)c1C
inhibition (enzyme activity, inhibitor; 10 µM): 31%

Cc1ccc(NC(=O)c2ccc(C)c(C(F)(F)F)c2)cc1C#Cc1nn(C2CCC(O)CC2)c2ncnc(N)c12 (stereo not drawn)
remaining signal (cell-free assay; 10 µM): 16%

CCCOc1ccc(OC)c(F)c1C(=O)c1ccc(C(=O)N[C@@H]2CNC[C@H]2NC(=O)c2ccc3[nH]ncc3c2)cc1
remaining activity (enzyme activity, inhibitor; 10 µM): 103%

O=C(NC[C@@H]1[C@H]2CN(C(=O)OCc3cc(C(F)(F)F)cc(C(F)(F)F)c3)C[C@@H]12)c1ccc2[nH]nnc2c1
remaining binding (cell-free assay, competition with immobilised ligand; 1 µM): 82%

CC(C)(C)c1nc(-c2cccc(NS(=O)(=O)c3c(F)cccc3F)c2F)c(-c2ccnc(N)n2)s1
remaining activity (enzyme activity, inhibitor, radiometric; 1 µM): 14%

CN(C)c1ncnc(-c2ccc3nc(Nc4cc(CN5CCN(C(=O)CC(F)(F)F)CC5)ccn4)[nH]c3c2)c1Cl
remaining binding (cell-free assay, competition with immobilised ligand; 1 µM): 71%

O=C1Nc2ccc(Cl)cc2C1=Cc1cc(Cl)c(O)c(Cl)c1
remaining signal (cell-free assay; 0.5 µM): 85.8%

CCN(CC)c1ccc(C2=NNC(=O)CC2C)cc1[N+](=O)[O-] (stereo not drawn)
remaining activity (enzyme activity, inhibitor; 10 µM): 100%

Cc1ccc(C(=O)NCc2ccsc2)cc1C#Cc1cn(C(C)C)c2ncnc(N)c12
activity vs control (enzyme activity, inhibitor; 1 µM): 4%

CS(=O)(=O)c1cc(C2(NC(=O)c3cncc4c3cnn4-c3ccc(F)cc3)CC2)ccn1
remaining binding (cell-free assay, competition with immobilised ligand; 1 µM): 100%

O=C(Nc1cnn(-c2csc(C(=O)NC3COC3)c2)c1)Nc1ccccc1Cl
remaining activity (enzyme activity, inhibitor; 5 µM): 99.8%

FC(F)(F)c1ccc2c(c1)nc(-c1cccnc1)n2C1CC1
remaining binding (cell-free assay, competition with immobilised ligand; 1 µM): 100%

CNC(=O)c1cc(Oc2ccc(NC(=O)Nc3ccc(Cl)c(C(F)(F)F)c3)cc2)ccn1
inhibition (enzyme activity, inhibitor; 0.3 µM): 108%

CCC(=O)N[C@H]1CC[C@@H](C(=O)N(C)c2ccc(-c3nc4ccccc4o3)cc2)C1
remaining binding (cell-free assay, competition with immobilised ligand; 1 µM): 100%

COc1cc2nccc(Oc3ccc(NC(=O)c4c5n(n(-c6ccc(F)cc6)c4=O)CCCC5)cc3)c2cc1OC
inhibition (enzyme activity, inhibitor; 0.1 µM): 20%
